The test system of one data set is OVCAR-4. In words: Antitumor activity against human OVCAR4 cells after 3 days by WST1 assay. In kind it is functional, cell-based. The note with it: for IC50: OVCAR-4, 72 h. An outline of the steps:
(§1)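 Cell lines grown in Iscove's MDM with 5% FCS, 50 µM 2-mercaptoethanol, penicillin and streptomycin; suspension lines kept at 0.5-1.5 × 10^6 cells/mL, adherent lines subconfluent. Cells seeded in triplicate at 10^4 cells/100 µL. Compounds were dissolved in water and added immediately at 0 to 100 µM final. WST.1 read at 440 nm on day 3; IC50 taken from OD versus concentration plots.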
(In general: Formazan colour is commonly taken as a measure of viable cells.)

Another data set relates to COLO 205. The experiment in a line: Antitumor activity against human COLO205 cells after 3 days by WST1 assay. In kind it is functional, cell-based. The following applies: for IC50: COLO 205, 72 h. An outline of the steps:
as §1

Data set [1] concerns MCF7. The experiment in a line: Antitumor activity against human MCF7 cells up to 50 uM after 3 days by WST1 assay. In kind it is functional, cell-based. An outline of the steps:
as §1

A further data set deals with MDA-MB-468. In words: Antitumor activity against human MDA468 cells up to 50 uM after 3 days by WST1 assay. It counts as functional, cell-based. An outline of the steps: as §1
Data set [2] can be described thus: Cytotoxicity against human CCD-967 cells up to 50 uM after 3 days by WST1 assay. In kind it is cell-based. The following applies: ccd-967, 72 h. An outline of the steps:
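Cells grown in Iscove's MDM with 5% FCS, 50 µM 2-mercaptoethanol and antibiotics, kept subconfluent if adherent. Seeded in triplicate at 10^4 cells/100 µL with compounds (in water) added at once, 0 to 100 µM final. WST.1 formazan read at 440 nm on day 3; IC50 from OD versus concentration.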

The subject of the next data set is Hs-578T. The experiment in a line: Antitumor activity against human Hs 578T cells up to 50 uM after 3 days by WST1 assay. It counts as functional, cell-based. An outline of the steps:
as §1

The next data set relates to T47D. In words: Antitumor activity against human T47D cells up to 50 uM after 3 days by WST1 assay. In kind it is functional, cell-based. An outline of the steps:
as §1

The test system of the next data set is PC-3. The experiment in a line: Antitumor activity against human PC3 cells up to 50 uM after 3 days by WST1 assay. It counts as functional, cell-based. An outline of the steps: as §1
The test system of the next data set is SNB-19. The experiment in a line: Antitumor activity against human SNB19 cells up to 50 uM after 3 days by WST1 assay. It counts as functional, cell-based. An outline of the steps:
as §1

Data set [3] in a line: Antitumor activity against human MDA468 cells after 3 days by WST1 assay. It counts as functional, cell-based. The note with it: MDA-MB-468, 72 h. An outline of the steps:
as §1

Data set [4] is described as follows: Antitumor activity against human OCI-AML1 cells after 3 days by WST1 assay. It counts as functional, cell-based. The note with it: ML1, 72 h. An outline of the steps: as §1
For the next data set, the system named is OCI-AML2. The experiment in a line: Antitumor activity against human OCI-AML2 cells after 3 days by WST1 assay. It counts as functional, cell-based. The note with it: OCI-AML2, 72 h. An outline of the steps: as §1
Data set [5] can be described thus: Antitumor activity against human OCI-LY7 cells after 3 days by WST1 assay. In kind it is functional, cell-based. The note with it: OCI-Ly7, 72 h. An outline of the steps: as §1
The nature of data set [6]: Antitumor activity against human OCI-My 2 cells after 3 days by WST1 assay. It counts as functional, cell-based. The note with it: 72 h. An outline of the steps: as §1
Data set [7] in a line: Antitumor activity against human SKW3 cells after 3 days by WST1 assay. It counts as functional, cell-based. The following applies: SKW3, 72 h. An outline of the steps: as §1
Data set [8] has as its system MCF7. The experiment in a line: Antitumor activity against human MCF7 cells after 3 days by WST1 assay. In kind it is functional, cell-based. The note with it: MCF7, 72 h. An outline of the steps:
as §1

Data set [9] can be described thus: Antitumor activity against human LOX cells after 3 days by WST1 assay. In kind it is functional, cell-based. The note with it: 72 h. An outline of the steps:
as §1

Calls of active or inactive are those of the source. The rule behind the calls is not given here.

As for `Nc1cc(=O)[nH]c(=O)n1[C@@H]1O[C@H](CO)[C@@H](O)[C@H]1O`, the IC50 (with OVCAR-4; in the data set on COLO 205; in [3]; in data set [4]; in the data set on OCI-AML2; in data set [5]) was > 50 µM in each case. Besides, the IC50 (in data set [6]; in data set [7]; with MCF7 [8]; in [9]) was > 50 µM each time. The outcome in the data set with MCF7 [1], with MDA-MB-468, in the data set with Hs-578T, in the data set on T47D, with PC-3 and with SNB-19 was inactive. The Activity result in [2] was “Not Active”.

Regarding `CC(=O)OC[C@H]1O[C@@H](n2c(I)cc(=O)[nH]c2=O)[C@H](O)[C@@H]1O`, the IC50 in the data set on OVCAR-4 is > 50 µM; with COLO 205, > 50 µM; in [3] it was > 50 µM; in data set [4], 15.2 µM; in the data set with OCI-AML2, 11.7 µM; in data set [5], 36.2 µM. In addition, the IC50 in data set [6] was 1.3 µM; in [7], 1.6 µM; with MCF7 [8], 4.4 µM; in data set [9] it was 1.1 µM. The outcome with MDA-MB-468, in the data set on Hs-578T, in the data set with T47D, with PC-3 and in the data set with SNB-19 was inactive. Further, the Activity result in data set [2] is on record as “Not Active”.

As to `O=c1[nH]c(=O)n([C@@H]2O[C@H](CO)[C@@H](O)[C@H]2O)cc1F` [5-FLUOROURIDINE], the result in the data set with MCF7 [1], with MDA-MB-468, in the data set with Hs-578T, in the data set on T47D, with PC-3 and in the data set on SNB-19 was inactive. The Activity result in data set [2] is listed as “Not Active”.

As for `O=c1cc(O)n([C@@H]2O[C@H](COP(=O)(O)O)[C@@H](O)[C@H]2O)c(=O)[nH]1`, the IC50 (in the data set on OVCAR-4; in the data set on COLO 205; in data set [3]; in [4]; in the data set on OCI-AML2; in data set [5]) was > 50 µM throughout. Besides, the IC50 (in data set [6]; in data set [7]; with MCF7 [8]; in [9]) was > 50 µM each time. For the same molecule, the result with MCF7 [1], in the data set on MDA-MB-468, in the data set with Hs-578T, with T47D, in the data set on PC-3 and in the data set on SNB-19 was inactive. In data set [2], the Activity result was “Not Active”.

For `O=c1cc(O)n([C@@H]2O[C@H](CO)[C@@H](O)[C@H]2O)c(=O)[nH]1`, the IC50 (with OVCAR-4; in the data set on COLO 205; in [3]; in [4]; with OCI-AML2; in data set [5]) was > 50 µM in each case. The IC50 (in data set [6]; in data set [7]; in the data set on MCF7 [8]; in data set [9]) was > 50 µM throughout. For the same molecule, the result with MCF7 [1], with MDA-MB-468, in the data set with Hs-578T, with T47D, in the data set on PC-3 and in the data set with SNB-19 was inactive. For the same molecule, the Activity result in [2] was “Not Active”.

With `O=c1[nH]c(=O)n([C@@H]2O[C@H](CO)[C@@H](O)[C@H]2O)c(I)c1Br`, the IC50 (in the data set with OVCAR-4; with COLO 205; in data set [3]; in data set [4]; in the data set on OCI-AML2; in data set [5]) was > 50 µM each time. For the same molecule, the IC50 (in data set [6]; in [7]; with MCF7 [8]; in data set [9]) was > 50 µM throughout. Moreover, the result with MCF7 [1], in the data set with MDA-MB-468, in the data set with Hs-578T, in the data set on T47D, in the data set with PC-3 and in the data set with SNB-19 was inactive. In addition, the Activity result in data set [2] was “Not Active”.

Take `CN(C)c1cc(=O)[nH]c(=O)[nH]1`: the IC50 (with OVCAR-4; in the data set with COLO 205; in [3]; in data set [4]; with OCI-AML2; in data set [5]) was > 50 µM throughout. Also, the IC50 (in data set [6]; in data set [7]; in the data set on MCF7 [8]; in data set [9]) was > 50 µM each time. Besides, the result with MCF7 [1], in the data set with MDA-MB-468, in the data set on Hs-578T, in the data set on T47D, in the data set on PC-3 and in the data set with SNB-19 was inactive. Further, the Activity result in data set [2] is recorded as “Not Active”.

Take `O=c1cnn([C@@H]2O[C@H](COP(=O)(O)O)[C@@H](O)[C@H]2O)c(=O)[nH]1` [6-AZA-URIDINE MONOPHOSPHATE]: the IC50 in the data set on OVCAR-4 was > 50 µM; in the data set with COLO 205, > 50 µM; in data set [3], > 50 µM; in data set [4], 6.1 µM; with OCI-AML2 it was 16 µM; in [5], > 50 µM. For the same molecule, the IC50 was 18.7 µM in data set [6], 2.8 µM in [7], > 50 µM with MCF7 [8] and 6.7 µM in data set [9]. The outcome in the data set on MCF7 [1], with MDA-MB-468, in the data set with Hs-578T, in the data set with T47D, in the data set on PC-3 and with SNB-19 was inactive. Also, the Activity result in data set [2] was “Not Active”.

With `O=c1cc(NO)n([C@@H]2O[C@H](CO)[C@@H](O)[C@H]2O)c(=O)[nH]1`, the result with OVCAR-4, in the data set with COLO 205, in the data set on MCF7 [1], in the data set on MDA-MB-468, with Hs-578T and with T47D was inactive. The result with PC-3 and with SNB-19 was inactive. Further, in data set [2], the Activity entry is reported as “Not Active”. In addition, the IC50 (in data set [3]; in [4]; with OCI-AML2; in [5]; in data set [6]; in [7]) was > 50 µM in each case. Moreover, the IC50 (with MCF7 [8]; in data set [9]) was > 50 µM throughout.

As to `O=c1[nH]c(=O)n([C@@H]2O[C@H](CO)[C@@H](O)[C@H]2O)c(I)c1F`, the IC50 (in the data set with OVCAR-4; in the data set with COLO 205; in data set [3]; in data set [4]; in the data set on OCI-AML2; in data set [5]) was > 50 µM throughout. For the same molecule, the IC50 (in data set [6]; in [7]; in the data set with MCF7 [8]; in data set [9]) was > 50 µM in each case. Moreover, the result in the data set on MCF7 [1], with MDA-MB-468, with Hs-578T, with T47D, in the data set with PC-3 and in the data set with SNB-19 was inactive. Also, the Activity result in data set [2] is listed as “Not Active”.

Turning to `CCc1c(F)c(=O)[nH]c(=O)n1[C@@H]1O[C@H](CO)[C@@H](O)[C@H]1O`, in data set [2], the Activity result is “Not Active”. For the same molecule, the result in the data set on Hs-578T, with T47D, with PC-3 and in the data set on SNB-19 was inactive. In addition, the IC50 was 5.3 µM in data set [3]; 2.1 µM in data set [4]; 1.9 µM in [5]; 1.4 µM in [6]; 1.2 µM in data set [7]; 31.4 µM in the data set with MCF7 [8]. Also, inhibition in [9] was half-maximal at 4.5 µM (IC50).

The IC50 is the point on the concentration scale where inhibition reaches its midpoint. Read a high IC50 as weaker potency.

Values taken from ChEMBL document CHEMBL1152809, “Structure-activity relationships of orotidine-5'-monophosphate decarboxylase inhibitors as anticancer agents” (J Med Chem, 2009).
